# Rpn11 block – inhibitors of human proteasome Rpn11; 360,000 compounds, 0.59% hits; calls only at 20 µM; human 26S proteasome, Ub4-pepOG fluorescence polarization; 20S core pre-blocked with epoxomicin;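 active = inhibition at 20 µM, scaled to each plate's controls, above about 33%, limit read from the data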
# SUMO HTRF inh – inhibitors of human SUMOylation (UBC9). HTRF SUMOylation assay, SAE1/SAE2 + UBC9, in vitro. 290,000 compounds, 0.36% hits. P63279. inhibition, % at 35 µM; in the data active = inhibition above about 50%, passing the limit was not always enough
# Target sequence (P63279 whole entry, looked up): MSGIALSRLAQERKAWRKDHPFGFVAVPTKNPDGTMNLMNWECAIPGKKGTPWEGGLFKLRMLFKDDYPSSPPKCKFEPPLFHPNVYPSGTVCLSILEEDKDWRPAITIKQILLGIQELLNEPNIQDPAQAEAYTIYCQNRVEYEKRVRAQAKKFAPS
# CSN inh – CSN deneddylation inhibition | Q92905 | Purified CSN, SCF-Nedd8-OG deneddylation, fluorescence polarization | inhibition, % at 12.5 µM | 360,000 compounds, 0.38% hits | AID 651999;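 active = pattern-corrected inhibition above about 35%, with an unprinted fluorescence ratio check between 0.5 and 1.5, limit read from the data, passing the limit was not always enough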;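 note: 0% = enzyme with substrate and 100% = substrate without enzyme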
#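 assay system = purified human Csn5 enzyme expressed in HEK293T cells | amount = 0.24 nM enzyme | buffer or medium = Tris/NaCl/DTT buffer, pH 7.5 | reagent = 10 nM SCFSkp2-Nedd8OG | compound = one concentration, 12.5 µM, 0.25% DMSO | times = 90 min reaction at room temperature | signal = FP | read-out basis = % inhibition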
# TPT1 inh – C. albicans TPT1 enzyme inhibition; recombinant caTPT1, FP RNA substrate dephosphorylation; inhibition, % at 5 µM; 300,000 compounds, 0.81% hits;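 active = inhibition above the mean of all tested compounds plus 3 SD, set per screening campaign, cut at about 24% in these data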;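 note: plate controls were DMSO alone for no effect and ferristatin control at 100 nM for full effect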
# SENP1 inh – SENP1 (human) catalytic domain inhibition. Q9P0U3. recombinant SENP1 catalytic domain, CyPet-SUMO1-YPet FRET cleavage. inhibition, % at 10 µM. 360,000 compounds, 0.21% hits. AID 624204;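 active = inhibition at least 30% at 10 µM, raw YFP signal under a set limit, fluorescence ratio 0.5 to 1.5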;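 note: 0% = enzyme with DMSO and 100% = no enzyme wells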
# Target sequence (Q9P0U3 419-644 limits assumed): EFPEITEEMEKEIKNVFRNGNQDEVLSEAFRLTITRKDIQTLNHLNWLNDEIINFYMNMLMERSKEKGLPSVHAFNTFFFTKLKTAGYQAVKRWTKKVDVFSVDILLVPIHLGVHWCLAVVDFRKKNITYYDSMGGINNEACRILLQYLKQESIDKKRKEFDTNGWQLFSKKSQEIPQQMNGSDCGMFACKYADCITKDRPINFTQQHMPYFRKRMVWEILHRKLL
#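 material = recombinant human SENP1 catalytic domain, His6-tagged | quantity = 20 pM enzyme | reagent = 25 nM SUMO1 FRET substrate | compound dosing = 10 µM single point, 0.5% DMSO | timing = 50 min enzyme reaction, room temperature, light-protected | detection = FRET, CFP and YFP emission | control set = no-enzyme low, enzyme-DMSO high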
# HNF4A DNA FP – change in binding of human HNF4 alpha to DNA; P41235; HNF4a-FITC DNA binding, fluorescence polarization, 1 h; activity change, % at 10 µM; 360,000 compounds, 0.3% hits; AID 1224865; in the data active = activity change above about 30%, passing the limit was not always enough
# SENP1 conf – confirmation of human SENP1 SUMO protease inhibitors | shares compounds with SENP1 inh | inhibition, % at 10 µM | recombinant SENP1, CyPet-SUMO1-YPet FRET cleavage | 520 compounds, 34% hits | AID 651678; in the data active = inhibition mostly above about 35%, no sharp cut-off; inactive = mostly below about 32%;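 note: 0% = enzyme with DMSO and 100% = no enzyme control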
# SENP1 kin conf – SENP1 (human) inhibition, kinetic confirmation; AID 651690; 520 compounds, 26% hits; recombinant SENP1, CyPet-SUMO1-YPet FRET kinetic cleavage; inhibition, % at 10 µM; shares compounds with SENP1 inh; in the data active = inhibition mostly above about 32%, no sharp cut-off; inactive = mostly below about 29%;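 note: 0% = DMSO with enzyme and 100% = no enzyme substrate only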
# * = called active by the depositor; i = inactive; nt = no result shown. This is a sample that favours compounds with a hit; in the whole collection about 1.8% have one here.
SMILES,Rpn11 block,SUMO HTRF inh,CSN inh,TPT1 inh,SENP1 inh,HNF4A DNA FP,SENP1 conf,SENP1 kin conf
O=C(N/N=C/c1cc(Br)c(Br)o1)c1cccnc1,i,0,-69,-25,35*,-26,7,3
O=C(N/N=C/c1ccc(Cl)cc1Cl)c1cccc(N2CCCC2=O)c1,i,6,1,-3,1,1,nt,nt
CC1(C)CC(=O)C2=C(C1)Nc1ccccc1S2,i,5,-2,-15,46*,-3,29*,5
O=C(CSc1n[nH]c(-c2ccccc2F)n1)NCC(=O)Nc1ccc(F)c(F)c1F,i,18,-2,-1,2,2,nt,nt
COC(=O)c1cc(Br)c(=O)n(Cc2ccc(C(=O)O)cc2)c1,i,18,4,-3,-1,0,nt,nt
COc1ccc(-c2c(Sc3ccccc3)c3cc(-c4ccc(OC)c(F)c4)ccc3n2C)cc1,nt,nt,8,nt,30*,10,-35,4
CC(=O)C(=Cc1ccc(O)cc1)C(C)=O,i,10,0,nt,8,3,nt,nt
COC(=O)Nc1sc2c(c1C(N)=O)CCC(C)C2 (stereo not given),i,-1,-5,1,41*,-1,-8,2
Cc1c(/C=N/Nc2ccc([N+](=O)[O-])cn2)c2ccccc2n1Cc1ccccc1,i,2,4,8,63*,6,7,9
COc1ccc(Nc2cc(C)nc3ncnn23)cc1Cl,i,2,4,0,29*,-1,35*,20
O=C(Nc1nc2ccsc2c(=O)s1)c1ccc(F)cc1Cl,i,-12,9,-3,-6,-2,nt,nt
CC(=O)C1=C(C)N=c2s/c(=C/c3ccc4c(c3)OCO4)c(=O)n2C1c1ccc(N(C)C)cc1 (stereo not given),nt,nt,42*,nt,65*,78*,32,18
O=C(CCN1CCOCC1)NC12CC3CC(CC(C3)C1)C2,i,2,-2,1,0,1,nt,nt
CC(C)CC1=NN2C(=N)/C(=C\c3coc4ccccc4c3=O)C(=O)N=C2S1,nt,-1,-70,nt,-22,27,nt,nt
O=C(O)Cn1c(O)c(C2=c3ccccc3=NC2=O)sc1=O,i,3,25,-2,66*,36,67*,36*
O=C(N/N=C/c1cccnc1)c1cccc(Br)c1,i,2,0,nt,31*,1,-11,-8
N#C/C(=C\c1ccc(/C=C(/C#N)c2nn(CCO)c(N)c2C#N)cc1)c1nn(CCO)c(N)c1C#N,i,19,-5,-1,38*,3,33,27
CCOC(=O)N1CCN(S(=O)(=O)c2ccc(C(=O)NNc3nc4c(C)cccc4s3)cc2)CC1,i,7,5,3,35*,1,25,42*
CC(C)C1Cc2c(C#N)c(N)sc(=S)c2CO1 (stereo not given),i,14,-9,-17,13,-3,nt,nt
COc1ccc(CCNS(=O)(=O)c2cc3c4c(c2)CCN4C(=O)CC3)cc1,i,nt,3,-3,-1,2,nt,nt
O=C(/C=C/c1ccccc1Cl)c1ccccc(=O)c1O,i,23,19,-1,-47,-4,nt,nt
COc1cc(C(C)=O)ccc1OCC(O)Cn1nc(C)c(C(C)=O)c1C (stereo not given),i,10,2,3,1,3,nt,nt
Cc1cccc(-c2c3c(=O)n(C)c(=O)n(C)c3c3cccnn23)c1,i,9,-1,-4,62*,3,30*,28
Cc1ccccc1C1N(c2nccs2)C(=O)C2CCCN21 (stereo not given),i,-22,0,1,-3,-5,nt,nt

# Assay outcomes: PubChem, several laboratories
